From ChEMBL document CHEMBL5058577, “EUbOPEN Chemogenomics Library 2 (Multiplex)” (2022)

System: U2OS
Test: Multiplex assay against U2OS
Format: toxicity, cell-based
Details: human
How it was run: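 Values for tubulin, mitochondrial-mass and membrane-permeability phenotypes are per cents of cells with healthy nuclei. These cells were identified by CellPathfinder machine-learning gating of live cells that had been stained at seeding with Hoechst33342, BioTracker Green Microtubule Cytoskeleton Dye, MitoTracker Red and Annexin V Alexa Fluor 680 and imaged on a CQ1 microscope at 37°C and 5% CO2 after compound addition. The gating first set Hoechst high-intensity objects apart from normal cells, then split normal cells into healthy, pyknosed or fragmented nuclei, and pyknosed cells into mitotic or apoptotic.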

[1] = 12 h, 1 µM, compound concentration 1 uM, replicate 1
[2] = 12 h, 1 µM, compound concentration 1 uM, replicate 2
[3] = 12 h, 10 µM, compound concentration 10 uM, replicate 1
[4] = 12 h, 10 µM, compound concentration 10 uM, replicate 2
[5] = 24 h, 1 µM, compound concentration 1 uM, replicate 1
[6] = 24 h, 1 µM, compound concentration 1 uM, replicate 2
[7] = 24 h, 10 µM, compound concentration 10 uM, replicate 1
[8] = 24 h, 10 µM, compound concentration 10 uM, replicate 2
[9] = 48 h, 1 µM, compound concentration 1 uM, replicate 1
[10] = 48 h, 1 µM, compound concentration 1 uM, replicate 2
[11] = 48 h, 10 µM, compound concentration 10 uM, replicate 1
[12] = 48 h, 10 µM, compound concentration 10 uM, replicate 2

`CN[C@@H](C)C(=O)N[C@H](C(=O)N1CCC[C@H]1C(=O)Nc1snnc1-c1ccccc1)C1CCCCC1` [GDC-0152] was tested, and the “Population Apoptotic (%)” value [1] was 60%, the “Population Fragmented Nuclei (%)” value [1] was 25% and the “Population Healthy Nuclei (%)” value [1] was 61%. The “Population Hoechst High Intensity Objects (%)” value [1] was 5%, the “Population Membrane Permeable-Phenotype (%)” value [1] was 51% and the “Population Mitochondria Different-Phenotype (%)” value [1] was 24%. The “Population Mitotic Cells (%)” value [1] was 39%, the “Population Normal (%)” value [1] was 94% and the “Population Pyknosed Nuclei (%)” value [1] was 13%. The “Population Tubulin-Different-Phenotype (%)” value [1] was 47%, the “Total Cell Count” value [1] was 176 and the “Population Apoptotic (%)” value [2] was 89%. For the same compound, the “Population Fragmented Nuclei (%)” value [2] was 21%, the “Population Healthy Nuclei (%)” value [2] was 60% and the “Population Hoechst High Intensity Objects (%)” value [2] was 11%. For the same compound, the “Population Membrane Permeable-Phenotype (%)” value [2] was 50%, the “Population Mitochondria Different-Phenotype (%)” value [2] was 38% and the “Population Mitotic Cells (%)” value [2] was 10%. For the same compound, the “Population Normal (%)” value [2] was 88%, the “Population Pyknosed Nuclei (%)” value [2] was 17% and the “Population Tubulin-Different-Phenotype (%)” value [2] was 52%. For the same compound, the “Total Cell Count” value [2] was 121, the “Population Apoptotic (%)” value [3] was 72% and the “Population Fragmented Nuclei (%)” value [3] was 39%. The “Population Healthy Nuclei (%)” value [3] was 44%, the “Population Hoechst High Intensity Objects (%)” value [3] was 4% and the “Population Membrane Permeable-Phenotype (%)” value [3] was 65%. For the same compound, the “Population Mitochondria Different-Phenotype (%)” value [3] was 61%, the “Population Mitotic Cells (%)” value [3] was 27% and the “Population Normal (%)” value [3] was 95%. For the same compound, the “Population Pyknosed Nuclei (%)” value [3] was 16%, the “Population Tubulin-Different-Phenotype (%)” value [3] was 76% and the “Total Cell Count” value [3] was 208. The “Population Apoptotic (%)” value [4] was 70%, the “Population Fragmented Nuclei (%)” value [4] was 18% and the “Population Healthy Nuclei (%)” value [4] was 65%. For the same compound, the “Population Hoechst High Intensity Objects (%)” value [4] was 5%, the “Population Membrane Permeable-Phenotype (%)” value [4] was 73% and the “Population Mitochondria Different-Phenotype (%)” value [4] was 70%. For the same compound, the “Population Mitotic Cells (%)” value [4] was 29%, the “Population Normal (%)” value [4] was 94% and the “Population Pyknosed Nuclei (%)” value [4] was 15%. The “Population Tubulin-Different-Phenotype (%)” value [4] was 91%, the “Total Cell Count” value [4] was 114 and the “Population Apoptotic (%)” value [5] was 72%. The “Population Fragmented Nuclei (%)” value [5] was 21%, the “Population Healthy Nuclei (%)” value [5] was 55% and the “Population Hoechst High Intensity Objects (%)” value [5] was 5%. The “Population Membrane Permeable-Phenotype (%)” value [5] was 20%, the “Population Mitochondria Different-Phenotype (%)” value [5] was 18% and the “Population Mitotic Cells (%)” value [5] was 27%. For the same compound, the “Population Normal (%)” value [5] was 94%, the “Population Pyknosed Nuclei (%)” value [5] was 23% and the “Population Tubulin-Different-Phenotype (%)” value [5] was 19%. For the same compound, the “Total Cell Count” value [5] was 196, the “Population Apoptotic (%)” value [6] was 85% and the “Population Fragmented Nuclei (%)” value [6] was 34%. The “Population Healthy Nuclei (%)” value [6] was 44%, the “Population Hoechst High Intensity Objects (%)” value [6] was 8% and the “Population Membrane Permeable-Phenotype (%)” value [6] was 25%. For the same compound, the “Population Mitochondria Different-Phenotype (%)” value [6] was 28%, the “Population Mitotic Cells (%)” value [6] was 14% and the “Population Normal (%)” value [6] was 91%. The “Population Pyknosed Nuclei (%)” value [6] was 21%, the “Population Tubulin-Different-Phenotype (%)” value [6] was 27% and the “Total Cell Count” value [6] was 144. The “Population Apoptotic (%)” value [7] was 68%, the “Population Fragmented Nuclei (%)” value [7] was 36% and the “Population Healthy Nuclei (%)” value [7] was 43%. The “Population Hoechst High Intensity Objects (%)” value [7] was 3%, the “Population Membrane Permeable-Phenotype (%)” value [7] was 53% and the “Population Mitochondria Different-Phenotype (%)” value [7] was 59%. For the same compound, the “Population Mitotic Cells (%)” value [7] was 31%, the “Population Normal (%)” value [7] was 96% and the “Population Pyknosed Nuclei (%)” value [7] was 20%. For the same compound, the “Population Tubulin-Different-Phenotype (%)” value [7] was 59%, the “Total Cell Count” value [7] was 220 and the “Population Apoptotic (%)” value [8] was 92%. The “Population Fragmented Nuclei (%)” value [8] was 20%, the “Population Healthy Nuclei (%)” value [8] was 40% and the “Population Hoechst High Intensity Objects (%)” value [8] was 10%. The “Population Membrane Permeable-Phenotype (%)” value [8] was 59%, the “Population Mitochondria Different-Phenotype (%)” value [8] was 65% and the “Population Mitotic Cells (%)” value [8] was 7%. For the same compound, the “Population Normal (%)” value [8] was 89%, the “Population Pyknosed Nuclei (%)” value [8] was 38% and the “Population Tubulin-Different-Phenotype (%)” value [8] was 81%. For the same compound, the “Total Cell Count” value [8] was 121, the “Population Apoptotic (%)” value [9] was 93% and the “Population Fragmented Nuclei (%)” value [9] was 35%. The “Population Healthy Nuclei (%)” value [9] was 32%, the “Population Hoechst High Intensity Objects (%)” value [9] was 8% and the “Population Membrane Permeable-Phenotype (%)” value [9] was 16%. For the same compound, the “Population Mitochondria Different-Phenotype (%)” value [9] was 12%, the “Population Mitotic Cells (%)” value [9] was 6% and the “Population Normal (%)” value [9] was 91%. For the same compound, the “Population Pyknosed Nuclei (%)” value [9] was 32%, the “Population Tubulin-Different-Phenotype (%)” value [9] was 9% and the “Total Cell Count” value [9] was 246. The “Population Apoptotic (%)” value [10] was 88%, the “Population Healthy Nuclei (%)” value [10] was 30% and the “Population Membrane Permeable-Phenotype (%)” value [10] was 38%. For the same compound, the “Population Mitochondria Different-Phenotype (%)” value [10] was 17%, the “Population Mitotic Cells (%)” value [10] was 11% and the “Population Pyknosed Nuclei (%)” value [10] was 34%. The “Population Tubulin-Different-Phenotype (%)” value [10] was 27%, the “Total Cell Count” value [10] was 170 and the “Population Apoptotic (%)” value [11] was 100%. The “Population Fragmented Nuclei (%)” value [11] was 47%, the “Population Healthy Nuclei (%)” value [11] was 22% and the “Population Hoechst High Intensity Objects (%)” value [11] was 11%. The “Population Membrane Permeable-Phenotype (%)” value [11] was 39%, the “Population Mitochondria Different-Phenotype (%)” value [11] was 39% and the “Population Mitotic Cells (%)” value [11] was 0%. The “Population Normal (%)” value [11] was 88%, the “Population Pyknosed Nuclei (%)” value [11] was 29% and the “Population Tubulin-Different-Phenotype (%)” value [11] was 43%. For the same compound, the “Total Cell Count” value [11] was 246, the “Population Apoptotic (%)” value [12] was 98% and the “Population Fragmented Nuclei (%)” value [12] was 45%. For the same compound, the “Population Healthy Nuclei (%)” value [12] was 8%, the “Population Hoechst High Intensity Objects (%)” value [12] was 14% and the “Population Membrane Permeable-Phenotype (%)” value [12] was 80%. The “Population Mitochondria Different-Phenotype (%)” value [12] was 50%, the “Population Mitotic Cells (%)” value [12] was 1% and the “Population Normal (%)” value [12] was 85%. For the same compound, the “Population Pyknosed Nuclei (%)” value [12] was 45%, the “Population Tubulin-Different-Phenotype (%)” value [12] was 80% and the “Total Cell Count” value [12] was 138.
